Measurements: ChEMBL document CHEMBL3525945, “Metabolic switching of BILR 355 in the presence of ritonavir. II. Uncovering novel contributions by gut bacteria and aldehyde oxidase” (Drug Metab Dispos, 2012)

What was measured:
Cytochrome P450 2C19 = Cytochrome P450 2C19 (Homo sapiens, UniProt P33261); test: Activity at recombinant CYP2C19 (unknown origin) expressed in baculovirus-infected insect cells assessed as enzyme-mediated drug depletion at 1 to 10 uM by LC-MS/MS analysis in presence of NADPH; assay type: ADME
Cytochrome P450 2C19, sequence (P33261 whole entry): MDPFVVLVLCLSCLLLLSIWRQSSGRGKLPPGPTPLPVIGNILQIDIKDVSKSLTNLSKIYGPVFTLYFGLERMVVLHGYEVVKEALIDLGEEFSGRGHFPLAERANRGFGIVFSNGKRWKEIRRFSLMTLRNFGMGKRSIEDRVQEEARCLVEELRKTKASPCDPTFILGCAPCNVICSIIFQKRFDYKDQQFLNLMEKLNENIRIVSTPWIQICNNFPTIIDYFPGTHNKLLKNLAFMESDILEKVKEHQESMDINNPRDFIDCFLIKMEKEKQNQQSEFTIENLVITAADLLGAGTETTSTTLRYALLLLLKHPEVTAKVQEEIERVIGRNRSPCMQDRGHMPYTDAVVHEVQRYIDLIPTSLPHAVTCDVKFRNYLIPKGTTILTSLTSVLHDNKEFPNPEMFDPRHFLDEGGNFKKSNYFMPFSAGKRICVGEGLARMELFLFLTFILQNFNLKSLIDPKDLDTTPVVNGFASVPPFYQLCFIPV
Method in brief: (§1)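 BILR 402 (1 or 10 μM) with baculovirus/insect-cell recombinant CYPs, levels scaled to average liver content (1A2 2, 2A6 1, 2B6 0.1, 2C9 1.5, 2C19 1.5, 2D6 0.3, 3A4 5 pmol/mL). Buffer 0.1 M potassium phosphate, 5 mM MgCl2, pH 7.4; 2.5 mM NADPH; 37 °C. Non-transfected insect microsomes served as controls. Aliquots taken 0.5–30 min and acetonitrile-quenched; depletion measured by LC-MS/MS with isotope-labelled internal standard.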

Liver cytosol = test: Drug metabolism in human liver cytosol assessed as BILR355 formation at 10 uM by LC-MS/MS analysis; assay type: ADME, tissue-based
Method in brief: (§2)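 BILR 402 (10 μM final) was incubated with human liver S9 or cytosol (1 mg/mL protein) in 0.05 M potassium phosphate pH 7.4 at 37 °C. Runs were done with or without 2.5 mM NADPH. Samples at 10, 20, 30 and 60 min were quenched in nevirapine/acetonitrile, filtered and analysed by LC-MS/MS; duplicate.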

Cytochrome P450 2C9 = Cytochrome P450 2C9 (Homo sapiens, UniProt P11712); test: Activity at recombinant CYP2C9 (unknown origin) expressed in baculovirus-infected insect cells assessed as enzyme-mediated drug depletion at 1 to 10 uM by LC-MS/MS analysis in presence of NADPH; assay type: ADME; method in brief: as §1
Cytochrome P450 2C9, sequence (P11712 whole entry): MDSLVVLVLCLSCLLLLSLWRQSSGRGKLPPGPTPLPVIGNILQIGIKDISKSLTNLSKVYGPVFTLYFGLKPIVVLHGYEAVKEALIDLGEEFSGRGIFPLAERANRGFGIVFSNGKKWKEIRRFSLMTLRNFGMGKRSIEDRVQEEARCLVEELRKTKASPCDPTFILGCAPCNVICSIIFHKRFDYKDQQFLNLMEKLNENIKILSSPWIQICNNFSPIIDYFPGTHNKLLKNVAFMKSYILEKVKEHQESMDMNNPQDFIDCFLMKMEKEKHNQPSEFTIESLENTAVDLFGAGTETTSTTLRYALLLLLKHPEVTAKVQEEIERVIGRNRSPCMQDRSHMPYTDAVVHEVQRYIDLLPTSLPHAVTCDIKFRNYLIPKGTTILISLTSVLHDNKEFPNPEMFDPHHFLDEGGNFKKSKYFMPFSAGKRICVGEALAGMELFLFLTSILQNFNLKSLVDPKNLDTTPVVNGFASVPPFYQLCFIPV

Cytochrome P450 2B6 = target: T1, Cytochrome P450 2B6 (Homo sapiens, UniProt P20813); test: Activity at recombinant CYP2B6 (unknown origin) expressed in baculovirus-infected insect cells assessed as enzyme-mediated drug depletion at 1 to 10 uM by LC-MS/MS analysis in presence of NADPH; assay type: ADME; method in brief: as §1
T1 sequence (P20813 whole entry): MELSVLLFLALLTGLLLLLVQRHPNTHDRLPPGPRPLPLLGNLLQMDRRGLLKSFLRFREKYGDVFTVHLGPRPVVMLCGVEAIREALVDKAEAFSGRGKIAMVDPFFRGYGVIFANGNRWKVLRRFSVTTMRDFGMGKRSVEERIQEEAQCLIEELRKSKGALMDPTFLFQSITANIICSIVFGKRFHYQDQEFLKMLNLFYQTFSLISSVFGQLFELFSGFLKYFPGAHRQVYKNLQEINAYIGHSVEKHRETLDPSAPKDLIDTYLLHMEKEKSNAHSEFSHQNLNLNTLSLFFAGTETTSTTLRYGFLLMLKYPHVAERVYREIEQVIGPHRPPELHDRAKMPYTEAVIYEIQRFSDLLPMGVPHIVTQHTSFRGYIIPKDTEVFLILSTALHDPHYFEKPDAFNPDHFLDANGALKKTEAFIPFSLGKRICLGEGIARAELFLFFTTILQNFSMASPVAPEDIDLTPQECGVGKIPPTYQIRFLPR

[1] = Drug metabolism in human liver S9 fraction assessed as BILR355 formation at 10 uM by LC-MS/MS analysis in absence of NADPH; assay type: ADME; conditions: s9, 10 µM; method in brief: as §2

- Drug metabolism (Cytochrome P450 2C19): metabolite_not_detected
- Drug metabolism (Liver cytosol): metabolite_not_detected
- Drug metabolism (Cytochrome P450 2C9): metabolite_not_detected
- Drug metabolism (Cytochrome P450 2B6): metabolite_not_detected
- Drug metabolism [1]: metabolite_not_detected
Structure (SMILES): CCN1c2ncc(CCOc3ccnc4ccccc34)cc2C(=O)N(C)c2cccnc21
